The values that follow come from paper PMC6207383 (International Journal of Nanomedicine, 2018).

One series has as its system HepG2-TS. Nature of the series: CCK-8 cytotoxicity assay in HepG2 tumor spheres. The format is cell-based, human. The essentials: (§1)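 Cells seeded at 5×10^3/well and left overnight at 37°C to attach. They were then exposed for 48 h to graded concentrations of each agent alone or combined at fixed molar ratios (4:1, 2:1, 1:1, 1:2, 1:4). CCK-8 was added for about 2 h and A450 read. Viability = (AE–AB)/(AC–AB)×100%, using untreated and blank wells. HepG2 were grown in DMEM/10% FBS. Spheres were grown in DMEM-F12 with B27, ITS, 20 ng/mL EGF and bFGF, dissociated with Accutase and passed through a 100-µm sieve.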
(In general: Tetrazolium assays rely on reduction of a dye to a coloured formazan, in cell work by metabolically active cells.)

Series [1] relates to HepG2 cells. Briefly: Colony formation assay. Type of series: cell-based, human. Particulars: DOX and ELC 0.01 µM, 24 hours treatment, 8–10 days growth. The procedure, abridged: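 HepG2 cells were maintained in DMEM with 10% FBS and penicillin/streptomycin at 37°C, 5% CO2. They were seeded at 1×10^5 cells/well, left overnight, then exposed 24 h to free or nanoparticle test compounds (each drug at 0.01 µM final). Cells were trypsinized, reseeded at 800 cells/well and grown 8–10 days at 37°C. Colonies were stained with 1% crystal violet for 20 min at room temperature and counted by microscope.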

The subject of series [2] is HepG2 cells. Nature of the series: Tumor sphere formation assay. Type of series: cell-based, human. The conditions noted are these: DOX and ELC 0.15 µM, 7 days. The essentials: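 Trypsinized HepG2 cells were seeded at 500 cells/well in ultra-low-attachment wells in DMEM/F12 with 1× B27, 1× ITS, 20 ng/mL EGF and 20 ng/mL bFGF, then left overnight. Cells were exposed to free or nanoparticle test compounds (each drug at 0.15 µM final). After 7 days, tumor spheres were counted by microscope.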

Series [3] has as its system HepG2 cells. Nature of the series: CCK-8 cytotoxicity assay in HepG2 cells. The format is cell-based. The conditions noted are these: Homo sapiens, HepG2, 48 h. The essentials: as §1
Series [4] can be described thus: Tissue distribution study in vivo. The arrangement: species or system BALB/c nude mice. Particulars: iv 10 µg DiR per mouse, 2–24 hours. The procedure, abridged: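 Male BALB/c nude mice (4–6 weeks, about 20 g) bore subcutaneous right-back tumours from 2×10^6 HepG2 cells. At about 300 mm3 they were randomised to saline, free DiR or DiR-loaded nanoparticles, given as a single tail-vein injection. Imaging was under isoflurane at 745/820 nm excitation/emission, at 2, 4, 6, 8, 12 and 24 h. At 24 h, excised organs and tumours were imaged and quantified as total radiant efficiency.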

As usually defined, the IC50 is the point on the concentration scale where inhibition reaches its midpoint.

`COc1cccc2c1C(=O)c1c(O)c3c(c(O)c1C2=O)C[C@@](O)(C(=O)CO)C[C@@H]3O[C@H]1C[C@H](N)[C@H](O)[C@H](C)O1` [DOX, doxorubicin] displayed a 50% inhibitory concentration (IC50) in the series on HepG2-TS (HepG2-TS, 48 hours, CCK-8) of 0.477 ± 0.0514 µM. For the same molecule, the “number of colonies formed” value in the series with HepG2 cells [1] is listed as “reduced the formation of colonies compared with the control”. Also, in the series on HepG2 cells [2], the tumor sphere formation entry is “decreased tumor sphere formation compared with that in the control”.

With `COc1cc2c(cc1OC)CN(CCc1ccc(NC(=O)c3cccc4c(=O)c5cccc(OC)c5[nH]c34)cc1)CC2` [ELC, elacridar], the half-inhibitory concentration (IC50) in the series on HepG2 cells [3] was 9.27 ± 2.61 µM; in the series on HepG2-TS (Homo sapiens, HepG2, 48 h), 13.7 ± 4.27 µM. For the same molecule, the “number of colonies formed” value in the series on HepG2 cells [1] was “reduced the formation of colonies compared with the control”. Besides, the tumor sphere formation entry with HepG2 cells [2] is reported as “decreased tumor sphere formation compared with that in the control”.

With `CCCCCCCCCCCCCCCCCCN1/C(=C/C=C/C=C/C=C/C2=[N+](CCCCCCCCCCCCCCCCCC)c3ccccc3C2(C)C)C(C)(C)c2ccccc21.[I-]` [free DiR], the “DiR signals in real-time in vivo images” value in series [4] is “No obvious DiR signals”.
